Converted amounts (≈) assume the structure as drawn.
Assays:
Format in all cases: functional
[1] = tested on: Escherichia coli; test: Antibacterial activity against Escherichia coli assessed as inhibition of bacterial growth after 24 hrs by microbroth dilution method
Outline: (§1)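 Bacterial inoculum set to 1×10^5 CFU with sterile saline. Test agents and reference drugs, from DMSO stocks, diluted in Mueller-Hinton broth to 512, 256, 128, 64, 32, 16, 8, 4, 2, 1 and 0.5 µg/mL. Inoculated dilutions incubated 37 °C for 24 h.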

[2] = tested on: Pseudomonas aeruginosa; test: Antibacterial activity against Pseudomonas aeruginosa ATCC 27853 assessed as inhibition of bacterial growth after 24 hrs by microbroth dilution method; outline: as §1
[3] = tested on: Staphylococcus aureus; test: Antibacterial activity against Staphylococcus aureus ATCC 25923 assessed as inhibition of bacterial growth after 24 hrs by microbroth dilution method; outline: as §1
[4] = tested on: Staphylococcus aureus; test: Antibacterial activity against Staphylococcus aureus ATCC 29213 assessed as inhibition of bacterial growth after 24 hrs by microbroth dilution method
Outline: (§2)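 Inoculum adjusted in sterile saline to 1×10^5 CFU. Compounds dissolved in DMSO as stock, then diluted in Mueller-Hinton broth as a two-fold series from 512 to 0.5 µg/mL (11 levels). Inoculated dilutions incubated at 37 °C for 24 h, and the MIC recorded.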

[5] = tested on: Staphylococcus aureus; test: Antibacterial activity against Staphylococcus aureus assessed as inhibition of bacterial growth after 24 hrs by microbroth dilution method; outline: as §1
[6] = tested on: Escherichia coli; test: Antibacterial activity against Escherichia coli ATCC 25922 assessed as inhibition of bacterial growth after 24 hrs by microbroth dilution method; outline: as §1
[7] = tested on: Klebsiella pneumoniae; test: Antibacterial activity against Klebsiella pneumoniae assessed as inhibition of bacterial growth after 24 hrs by microbroth dilution method; outline: as §1
[8] = tested on: Staphylococcus aureus; test: Antibacterial activity against methicillin resistant Staphylococcus aureus assessed as inhibition of bacterial growth after 24 hrs by microbroth dilution method; outline: as §2
[9] = tested on: Acinetobacter baumannii; test: Antibacterial activity against Acinetobacter baumannii assessed as inhibition of bacterial growth after 24 hrs by microbroth dilution method; outline: as §1
[10] = tested on: Enterococcus faecalis; test: Antibacterial activity against Enterococcus faecalis assessed as inhibition of bacterial growth after 24 hrs by microbroth dilution method; outline: as §1
[11] = tested on: Pseudomonas aeruginosa; test: Antibacterial activity against Pseudomonas aeruginosa assessed as inhibition of bacterial growth after 24 hrs by microbroth dilution method; outline: as §1
[12] = tested on: Staphylococcus aureus; test: Potency index, ratio of norfloxacin MIC to compound MIC for antibacterial activity against Staphylococcus aureus incubated for 24 hrs by microbroth dilution method

| Structure (SMILES) | MIC [1] [µg/mL] | MIC [2] [µg/mL] | MIC [3] [µg/mL] | MIC [4] [µg/mL] | MIC [5] [µg/mL] | MIC [6] [µg/mL] | MIC [7] [µg/mL] | MIC [8] [µg/mL] | MIC [9] [µg/mL] | MIC [10] [µg/mL] | MIC [11] [µg/mL] | Ratio [12] |
| --- | --- | --- | --- | --- | --- | --- | --- | --- | --- | --- | --- | --- |
| O=C1c2cccc(O)c2C(=O)c2c(O)cc(CCl)cc21 | 128 (≈ 443 µM) | 32 (≈ 111 µM) | 64 (≈ 222 µM) | 128 (≈ 443 µM) | 64 (≈ 222 µM) | 32 (≈ 111 µM) | 32 (≈ 111 µM) | 32 (≈ 111 µM) | 64 (≈ 222 µM) | 256 (≈ 887 µM) | 64 (≈ 222 µM) | – |
| O=C1c2cccc(O)c2C(=O)c2c(O)cc(CSc3nnc[nH]3)cc21 | 128 (≈ 362 µM) | 64 (≈ 181 µM) | 16 (≈ 45.3 µM) | 16 (≈ 45.3 µM) | 16 (≈ 45.3 µM) | 64 (≈ 181 µM) | 64 (≈ 181 µM) | 64 (≈ 181 µM) | 64 (≈ 181 µM) | 128 (≈ 362 µM) | 32 (≈ 90.6 µM) | – |
| Cc1ccc2c(c1)ncn2Cc1cc(O)c2c(c1)C(=O)c1cccc(O)c1C2=O | 64 (≈ 166 µM) | 64 (≈ 166 µM) | 32 (≈ 83.2 µM) | 32 (≈ 83.2 µM) | 32 (≈ 83.2 µM) | 32 (≈ 83.2 µM) | 64 (≈ 166 µM) | 64 (≈ 166 µM) | 64 (≈ 166 µM) | 32 (≈ 83.2 µM) | 32 (≈ 83.2 µM) | – |
| Cn1nnnc1SCc1cc(O)c2c(c1)C(=O)c1cccc(O)c1C2=O | 128 (≈ 347 µM) | 64 (≈ 174 µM) | 16 (≈ 43.4 µM) | 32 (≈ 86.9 µM) | 8 (≈ 21.7 µM) | 64 (≈ 174 µM) | 128 (≈ 347 µM) | 32 (≈ 86.9 µM) | 64 (≈ 174 µM) | 128 (≈ 347 µM) | 64 (≈ 174 µM) | 2 |
| Cn1ccnc1SCc1cc(O)c2c(c1)C(=O)c1cccc(O)c1C2=O | 128 (≈ 349 µM) | 64 (≈ 175 µM) | 256 (≈ 699 µM) | 128 (≈ 349 µM) | 128 (≈ 349 µM) | 128 (≈ 349 µM) | 128 (≈ 349 µM) | 128 (≈ 349 µM) | 32 (≈ 87.3 µM) | 128 (≈ 349 µM) | 128 (≈ 349 µM) | – |
| CCc1nc2ccccc2n1Cc1cc(O)c2c(c1)C(=O)c1cccc(O)c1C2=O | 64 (≈ 161 µM) | 64 (≈ 161 µM) | 128 (≈ 321 µM) | 64 (≈ 161 µM) | 64 (≈ 161 µM) | 32 (≈ 80.3 µM) | 64 (≈ 161 µM) | 64 (≈ 161 µM) | 64 (≈ 161 µM) | 16 (≈ 40.2 µM) | 64 (≈ 161 µM) | – |
| O=C1c2cccc(O)c2C(=O)c2c(O)cc(Cn3nnc4ccccc43)cc21 | 128 (≈ 345 µM) | 64 (≈ 172 µM) | 256 (≈ 689 µM) | 32 (≈ 86.2 µM) | 128 (≈ 345 µM) | 32 (≈ 86.2 µM) | 128 (≈ 345 µM) | 32 (≈ 86.2 µM) | 16 (≈ 43.1 µM) | 32 (≈ 86.2 µM) | 128 (≈ 345 µM) | – |
| O=C1c2cccc(O)c2C(=O)c2c(O)cc(Cn3cnc([N+](=O)[O-])c3)cc21 | 64 (≈ 175 µM) | 32 (≈ 87.6 µM) | 16 (≈ 43.8 µM) | 16 (≈ 43.8 µM) | 16 (≈ 43.8 µM) | 32 (≈ 87.6 µM) | 128 (≈ 350 µM) | 64 (≈ 175 µM) | 32 (≈ 87.6 µM) | 128 (≈ 350 µM) | 64 (≈ 175 µM) | – |
| O=C1c2cccc(O)c2C(=O)c2c(O)cc(Cn3c4ccccc4c4ccccc43)cc21 | 128 (≈ 305 µM) | 64 (≈ 153 µM) | 16 (≈ 38.1 µM) | 32 (≈ 76.3 µM) | 8 (≈ 19.1 µM) | 64 (≈ 153 µM) | 128 (≈ 305 µM) | 32 (≈ 76.3 µM) | 64 (≈ 153 µM) | 128 (≈ 305 µM) | 64 (≈ 153 µM) | – |
